From ChEMBL document CHEMBL1140080, “Adamantyl-substituted retinoid-derived molecules that interact with the orphan nuclear receptor small heterodimer partner: effects of replacing the 1-adamantyl or hydroxyl group on inhibition of cancer cell growth, induction of cancer cell apoptosis, and inhibition of SRC homology 2 …” (J Med Chem, 2008)

What was measured:
[1] = Induction of apoptosis in human HL60R cells at 0.1 uM after 24 hrs by acridine orange staining; type: functional
Summary of the method: (§1)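 KG-1, HL-60R (24 h) or MDA-MB-231 (96 h) cells in 5% FBS medium attached overnight, then were treated with analogue in Me2SO or vehicle (final 0.1% Me2SO). Apoptotic cells were scored by acridine orange staining on at least three replicates. Tested concentrations were 0.1–5.0 μM, plus 25 μM for KG-1.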

[2] = Induction of apoptosis in human HL60R cells at 1.0 uM after 24 hrs by acridine orange staining; type: functional; summary of the method: as §1
[3] = Growth inhibition of HMVE cells after 72 hrs by alamar blue method; type: cell-based; conditions: Homo sapiens
[4] = Growth inhibition of HMVE cells at 0.5 uM after 72 hrs by alamar blue method; type: cell-based; conditions: human; for inhibition at 72 h, 0.5 µM: HMVE cells, read-out: GI
MDA-MB-231 [5] = test: Induction of apoptosis in human MDA-MB-231 cells at 1.0 uM after 96 hrs by acridine orange staining; type: functional; summary of the method: as §1
MDA-MB-231 [6] = test: Induction of apoptosis in human MDA-MB-231 cells at 2.0 uM after 96 hrs by acridine orange staining; type: functional; summary of the method: as §1
[7] = target: T1, Tyrosine-protein phosphatase non-receptor type 11 (Homo sapiens, UniProt Q06124); test: Inhibition of SHP2 overexpressed in human KG1 cells; type: cell-based, KG-1
T1 sequence (Q06124 whole entry): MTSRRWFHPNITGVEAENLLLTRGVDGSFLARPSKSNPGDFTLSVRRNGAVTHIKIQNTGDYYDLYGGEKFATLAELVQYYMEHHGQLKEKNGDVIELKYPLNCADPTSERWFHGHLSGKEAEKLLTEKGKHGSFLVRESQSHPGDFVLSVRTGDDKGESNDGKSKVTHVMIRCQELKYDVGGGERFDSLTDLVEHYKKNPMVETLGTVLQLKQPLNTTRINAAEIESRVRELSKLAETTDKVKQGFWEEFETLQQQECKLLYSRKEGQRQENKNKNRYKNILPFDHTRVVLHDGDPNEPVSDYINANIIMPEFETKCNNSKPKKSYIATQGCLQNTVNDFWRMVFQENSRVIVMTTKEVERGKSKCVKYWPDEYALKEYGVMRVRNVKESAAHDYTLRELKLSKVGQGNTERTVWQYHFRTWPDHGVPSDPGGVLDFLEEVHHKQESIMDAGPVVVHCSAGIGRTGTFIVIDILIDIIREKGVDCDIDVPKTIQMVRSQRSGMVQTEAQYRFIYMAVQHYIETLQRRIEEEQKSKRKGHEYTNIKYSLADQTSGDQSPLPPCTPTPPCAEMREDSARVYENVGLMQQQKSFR
Summary of the method: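 Shp-2 PTP activity was measured as hydrolysis of the fluorogenic substrate 6,8-difluoro-4-methylumbelliferyl phosphate in the presence of analogue in Me2SO or Me2SO alone (final concentration 5%).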

KG-1 [8] = test: Induction of apoptosis in human KG1 cells at 1.0 uM […] by acridine orange staining; type: functional
KG-1 [9] = test: Induction of apoptosis in human KG1 cells at 5.0 uM […] by acridine orange staining; type: functional
[10] = Antiproliferative activity against human KG1 AML cells after 48 hrs by MTT assay; type: functional, cell-based; conditions: in the assay text read “by hemocytometer cell counting” for “by MTT assay”
Summary of the method: (§2)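 KG-1 cells in 5% FBS medium attached overnight, then treated 48 h with analogue in Me2SO or Me2SO alone (final 0.1%). Cells were harvested and counted by hemocytometer in triplicate wells. Highest concentration evaluated was 5 μM.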

DU-145 [11] = test: Antiproliferative activity against human DU145 cells after 72 hrs by MTT assay; type: functional, cell-based; conditions: DU-145, 72 h
Summary of the method: (§3)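 Cells attached for 24 h, then exposed 72 h to analogue in Me2SO or Me2SO alone (final Me2SO 0.1%), with media and compound renewed after 48 h. Viable cells were measured by MTS tetrazolium reduction in three replicates. Top concentration tested per compound was 2.5, 5, 10, 20 or 100 μM.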

MDA-MB-231 [12] = test: Antiproliferative activity against human MDA-MB-231 cells after 72 hrs by MTT assay; type: functional, cell-based; conditions: MDA-MB-231, 72 h; summary of the method: as §3
[13] = Antiproliferative activity against human H292 cells after 72 hrs by MTT assay; type: functional, cell-based; conditions: NCI-H292, 72 h; summary of the method: as §3
[14] = Antiproliferative activity against human KG1 AML cells at 5 uM after 48 hrs by MTT assay; type: functional; conditions: in the assay text read “by hemocytometer cell counting” for “by MTT assay”; summary of the method: as §2
DU-145 [15] = test: Antiproliferative activity against human DU145 cells at 5 uM after 72 hrs by MTT assay; type: functional; conditions: DU-145, 72 h; summary of the method: as §3
MDA-MB-231 [16] = test: Antiproliferative activity against human MDA-MB-231 cells at 5 uM after 72 hrs by MTT assay; type: functional; conditions: MDA-MB-231, 72 h; summary of the method: as §3
[17] = Antiproliferative activity against human H292 cells at 5 uM after 72 hrs by MTT assay; type: functional; conditions: NCI-H292, 72 h; summary of the method: as §3

| SMILES | Activity [1] [%] | Activity [2] [%] | IC50 [3] [nM] | inhibition at 72 h, 0.5 µM [4] [%] | Activity (MDA-MB-231 [5]) [%] | also measured |
| --- | --- | --- | --- | --- | --- | --- |
| Cc1cc(C)c(-c2cc(-c3ccc4cc(C(=O)O)ccc4c3C)ccc2O)c(C)c1 | 0 | 0 | > 500 | 17 | – | – |
| O=C(O)c1ccc2cc(-c3cc(C45CC6CC(CC(C6)C4)C5)ccc3O)ccc2c1 | – | – | – | – | 0 | – |
| COc1ccc(C23CC4CC(CC(C4)C2)C3)cc1-c1ccc2cc(C(=O)O)ccc2c1 | – | 0 | – | – | – | – |
| Cc1c(-c2ccc(O)c(-c3ccc4c(c3)C(C)(C)CCC4(C)C)c2)ccc2cc(C(=O)O)ccc12 | 0 | 0 | 600 | 60 | – | – |
| CC(C)=CCC/C(C)=C\Cc1cc(-c2ccc3cc(C(=O)O)ccc3c2)ccc1O | – | 0 | – | – | – | – |
| Cc1c(-c2ccc(O)c(C34CC5CC(CC(C5)C3)C4)c2)ccc2cc(C(=O)O)ccc12 | 29 | 70 | 340 | 65 | 28 | Activity (MDA-MB-231 [6]): 43% |
| COCCOCOc1ccc(-c2ccc3cc(C(=O)O)ccc3c2)cc1C12CC3CC(CC(C3)C1)C2 | – | 21 | – | – | – | – |
| COc1cc(-c2ccc3cc(C(=O)O)ccc3c2)ccc1C12CC3CC(CC(C3)C1)C2 | – | 0 | – | – | – | – |
| CC1(C)CC(c2cc(-c3ccc4cc(C(=O)O)ccc4c3)ccc2O)CC(C)(C)C1 | 26 | 60 | 500 | 50 | 10 | Activity (MDA-MB-231 [6]): 49% |
| O=C(O)c1ccc2cc(-c3cc(O)c(O)c(C45CC6CC(CC(C6)C4)C5)c3)ccc2c1 | – | – | – | – | 0 | – |
| O=C(O)c1ccc2cc(-c3cc(O)cc(C45CC6CC(CC(C6)C4)C5)c3)ccc2c1 | – | – | – | – | 0 | – |
| O=C(O)/C=C/c1ccc(-c2ccc(O)c(C34CC5CC(CC(C5)C3)C4)c2)cc1 [ADAROTENE] | – | 98 | 100 | 90 | 53 | Activity (MDA-MB-231 [6]): 58% |
| CC(C)(C)c1cc(-c2ccc3cc(C(=O)O)ccc3c2)ccc1O | – | – | > 500 | 10 | – | – |
| COc1cc(-c2ccc3cc(C(=O)O)ccc3c2)cc(C23CC4CC(CC(C4)C2)C3)c1 | – | – | – | – | 20 | – |
| COc1ccc(-c2ccc3cc(C(=O)O)ccc3c2)cc1C12CC3CC(CC(C3)C1)C2 | 3 | 95 | – | – | – | – |
| COc1cc(-c2ccc3cc(C(=O)O)ccc3c2C)ccc1O | -4 | 7 | – | – | 5 | Activity (MDA-MB-231 [6]): 7% |

| SMILES | Activity [1] [%] | Activity [2] [%] | IC50 [3] [nM] | inhibition at 72 h, 0.5 µM [4] [%] | Activity (MDA-MB-231 [5]) [%] | also measured |
| --- | --- | --- | --- | --- | --- | --- |
| O=C(O)c1ccc2cc(-c3ccc(O)c([C@@H]4CCC[C@H]5CCCCC54)c3)ccc2c1 (stereo not given in full) | – | 0 | > 500 | 10 | – | – |
| O=C(O)c1ccc2c(Cl)c(-c3ccc(O)c(C45CC6CC(CC(C6)C4)C5)c3)ccc2c1 | 62 | 94 | > 500 | 45 | 21 | Activity (MDA-MB-231 [6]): 41% |
| O=C(O)/C=C/c1ccc(-c2ccc(O)c(C3C4CC5CC(C4)CC3C5)c2)cc1 (stereo not given) | 2 | 90 | – | – | 20 | Activity (MDA-MB-231 [6]): 47% |
| CC1=C(/C=C/C(C)=C/C=C/C(C)=C/C(=O)O)C(C)(C)CCC1 [TRETINOIN] | 0 | 0 | > 500 | 10 | 0 | Activity (MDA-MB-231 [6]): 0% |
| CC1(C)CCC(C)(C)c2cc(-c3ccc4cc(C(=O)O)ccc4c3)c(CO)cc21 | – | – | – | – | 0 | – |
| COc1cc(-c2ccc3cc(C(=O)O)ccc3c2)cc(C23CC4CC(CC(C4)C2)C3)c1O | – | – | – | – | 0 | – |
| CC(c1cc(-c2ccc3cc(C(=O)O)ccc3c2)ccc1O)C12CC3CC(CC(C3)C1)C2 (stereo not given) | – | 0 | > 500 | 30 | – | – |
| CC1C2(c3cc(-c4ccc(/C=C/C(=O)O)cc4)ccc3O)CCC(C2)C1(C)C (stereo not given) | 2 | 2 | > 500 | – | – | growth inhibition (GI) ([4]; hmve, 72 h, 0.5 µM): 40% |
| O=C(O)c1ccc2cc(-c3ccc(O)c(C45CC6CC(CC(C6)C4)C5)c3)ccc2c1 [O-DEMETHYLATED ADAPALENE] | 73 | 98 | – | – | 26 | Activity (MDA-MB-231 [6]): 46% |
| CC1(c2cc(-c3ccc(/C=C/C(=O)O)cc3Cl)ccc2O)CCCCC1 | – | – | – | – | – | IC50 [7]: 6400 nM; Activity (KG-1 [8]): 0%; Activity (KG-1 [9]): 0%; IC50 [10]: > 5000 nM; IC50 (DU-145 [11]): 8000 nM; IC50 (MDA-MB-231 [12]): > 5000 nM; IC50 [13]: 3900 nM; Activity [14]: 0%; inhibition at 5 µM (DU-145 [15]): 32%; inhibition at 5 µM (MDA-MB-231 [16]): 9%; inhibition at 5 µM [17]: 63% |
| O=C(O)c1ccc2cc(-c3ccc(O)c([C@H]4CCC5CCCC[C@H]5C4)c3)ccc2c1 (stereo not given in full) | – | 0 | – | – | – | – |
| O=C(O)c1ccc2cc(-c3ccc(O)c([C@@H]4CC[C@@H]5CCCC[C@H]5C4)c3)ccc2c1 | – | 0 | > 500 | 0 | – | – |
| CCCCC[C@@H]1CC2(c3cc(-c4ccc(/C=C/C(=O)O)cc4)ccc3O)CCC1CC2 | 0 | 0 | – | – | – | – |
| CC1(C)CCC(C)(C)c2cc(-c3cc(-c4ccc(/C=C/C(=O)O)cc4)ccc3O)ccc21 | – | 0 | – | – | – | – |
| O=C(O)c1ccc2cc(-c3ccc(O)c(C4C5CC6CC(C5)CC4C6)c3)ccc2c1 (stereo not given) | 0 | 0 | > 500 | 35 | – | – |
